Experimental data: ChEMBL document CHEMBL1122873, “Acetoxy-substituted 1,1,2-triphenylbut-1-enes with antiestrogenic and mammary tumor inhibiting properties” (1985)

What was measured:
[1] = target: T1, Estrogen receptor (Bos taurus) (UniProt Q9XSB5+P49884); experiment: Relative displacement of [3H]estradiol from calf uterine estrogen receptor; format: protein assay
Outline: (§1)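 Calf uterine cytosol was incubated with 1×10⁻⁹ M [³H]estradiol and five or six competitor concentrations for 16 h at 4 °C. Dextran-coated charcoal removed unbound ligand (90 min, 4 °C), and supernatant radioactivity was counted. The 50% displacement concentration was read from a semilog plot. RBA = [E2]/[I] × 100.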

[2] = target: T2, Estrogen receptor (Mus musculus) (UniProt O08537+P19785); experiment: In vivo uterotrophic effect in hormone-dependent MXT mammary tumor bearing BDF1 mice at 8.0 mg/kg dose; format: functional, organism-based; design: dose 8 mg/kg
T2 sequence (O08537 whole entry, looked up): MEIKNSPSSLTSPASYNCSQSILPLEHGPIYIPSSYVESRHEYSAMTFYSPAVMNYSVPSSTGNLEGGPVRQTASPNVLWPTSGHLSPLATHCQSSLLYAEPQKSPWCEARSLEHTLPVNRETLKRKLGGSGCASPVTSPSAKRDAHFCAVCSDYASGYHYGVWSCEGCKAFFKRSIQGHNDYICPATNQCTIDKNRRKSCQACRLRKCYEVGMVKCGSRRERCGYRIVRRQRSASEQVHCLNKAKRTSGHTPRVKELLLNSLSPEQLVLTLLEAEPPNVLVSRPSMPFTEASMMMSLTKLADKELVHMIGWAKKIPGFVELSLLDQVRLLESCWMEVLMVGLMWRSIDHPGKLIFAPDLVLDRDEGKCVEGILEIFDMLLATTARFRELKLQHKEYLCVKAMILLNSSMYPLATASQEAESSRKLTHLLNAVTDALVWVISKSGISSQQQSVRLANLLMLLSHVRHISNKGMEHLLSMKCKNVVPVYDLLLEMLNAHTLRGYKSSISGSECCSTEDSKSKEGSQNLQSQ
T2 sequence (P19785 whole entry, looked up): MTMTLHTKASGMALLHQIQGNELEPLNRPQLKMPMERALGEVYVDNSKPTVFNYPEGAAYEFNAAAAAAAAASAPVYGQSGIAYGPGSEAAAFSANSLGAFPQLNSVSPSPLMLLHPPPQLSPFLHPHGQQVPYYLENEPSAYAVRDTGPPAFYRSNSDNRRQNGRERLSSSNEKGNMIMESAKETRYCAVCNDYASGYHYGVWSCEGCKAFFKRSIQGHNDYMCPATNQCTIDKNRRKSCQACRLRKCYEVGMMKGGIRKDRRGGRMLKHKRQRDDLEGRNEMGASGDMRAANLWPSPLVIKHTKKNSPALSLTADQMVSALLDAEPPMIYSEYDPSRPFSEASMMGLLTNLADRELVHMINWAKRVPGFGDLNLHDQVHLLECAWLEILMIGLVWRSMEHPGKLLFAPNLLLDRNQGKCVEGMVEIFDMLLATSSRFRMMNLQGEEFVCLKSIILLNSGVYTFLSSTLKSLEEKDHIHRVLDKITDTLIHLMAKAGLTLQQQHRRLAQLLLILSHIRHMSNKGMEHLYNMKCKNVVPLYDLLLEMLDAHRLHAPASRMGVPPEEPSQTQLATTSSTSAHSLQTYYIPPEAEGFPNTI
Outline: (§2)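 Uterotrophic effect was measured in the same MXT tumor-bearing BDF1 mice (groups of 10). They were dosed sc three times weekly in olive oil (0.1 mL/mouse) for 6 weeks from day 1 after transplantation. Read-out is T/C % of uterotrophic effect versus solvent control after 6 weeks (mean of 10); significance α ≤ 0.05.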

[3] = target: T2, Estrogen receptor (Mus musculus); experiment: Estrogenic activity in immature mouse using Uterine weight test at 1 ug dose; format: functional
Outline: (§3)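 Immature female NMRI mice (10–12 g, 20 days old at start, 10 per group) got the compound sc daily for 3 consecutive days in 0.1 mL olive oil. Uteri were removed 24 h after the last injection, fixed in Bouin's solution, dried and weighed. Uterine growth stimulation is the estrogenic read-out.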

[4] = target: T2, Estrogen receptor (Mus musculus); experiment: Estrogenic activity in immature mouse using Uterine weight test at 0.5 ug dose; format: functional; outline: as §3
[5] = target: T2, Estrogen receptor (Mus musculus); experiment: Estrogenic activity in immature mouse using Uterine weight test at 5 ug dose; format: functional; outline: as §3
Mus musculus [6] = experiment: In vivo inhibition of hormone-dependent MXT mammary tumor in BDF1 mouse at 8.0 mg/kg dose; format: functional
Outline: (§4)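 Transplantable hormone-dependent MXT tumor pieces (1 per animal) were implanted in BDF1 mice, then randomized into groups of 10. Dosing was sc three times weekly (Mon/Wed/Fri) in olive oil (0.1 mL/mouse) from day 1 after transplantation for 6 weeks, at equimolar doses. Read-out is tumor weight T/C % versus solvent control (mean of 10); significance α ≤ 0.05.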

[7] = target: T2, Estrogen receptor (Mus musculus); experiment: Antiestrogenic activity in immature mouse Uterine weight test at 100 ug dose; format: functional
Outline: (§5)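 Antiestrogenic read-out is inhibition of estrone-stimulated uterine growth, given as % inhibition. Immature female NMRI mice (10–12 g, 20 days old, 10 per group) received the compound sc daily for 3 days in 0.1 mL olive oil. Uteri were taken 24 h after the last dose, Bouin-fixed, dried and weighed.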

[8] = target: T2, Estrogen receptor (Mus musculus); experiment: Antiestrogenic activity in immature mouse Uterine weight test at 5 ug dose; format: functional; outline: as §5
[9] = target: T2, Estrogen receptor (Mus musculus); experiment: Antiestrogenic activity in immature mouse Uterine weight test at 25 ug dose; format: functional; outline: as §5
[10] = target: T2, Estrogen receptor (Mus musculus); experiment: Estrogenic activity in immature mouse using Uterine weight test at 50 ug dose; format: functional; outline: as §3
[11] = target: T1, Estrogen receptor (Bos taurus); experiment: Tested in vitro for its binding affinity against Estrogen receptor; format: protein assay; outline: as §1
[12] = target: T2, Estrogen receptor (Mus musculus); experiment: Antiestrogenic activity in immature mouse Uterine weight test at 25 ug dose
Mus musculus [13] = experiment: In vivo inhibition of hormone-dependent MXT mammary tumor in BDF1 mouse at 11.3 mg/kg dose; format: functional; outline: as §4
[14] = target: T2, Estrogen receptor (Mus musculus); experiment: Antiestrogenic activity in immature mouse Uterine weight test at 1 ug dose; format: functional; outline: as §5
[15] = target: T2, Estrogen receptor (Mus musculus); experiment: Estrogenic activity in immature mouse using Uterine weight test at 10 ug dose; format: functional; outline: as §3
[16] = target: T2, Estrogen receptor (Mus musculus); experiment: Estrogenic activity in immature mouse using Uterine weight test at 25 ug dose; format: functional; outline: as §3
Mus musculus [17] = experiment: In vivo inhibition of hormone-dependent MXT mammary tumor in BDF1 mouse at 12 mg/kg dose; format: functional; outline: as §4
[18] = target: T2, Estrogen receptor (Mus musculus); experiment: Estrogenic activity in immature mouse using Uterine weight test at 250 ug dose; format: functional; outline: as §3
[19] = target: T2, Estrogen receptor (Mus musculus); experiment: In vivo uterotrophic effect in hormone-dependent MXT mammary tumor bearing BDF1 mice at 12 mg/kg dose; format: functional, organism-based; design: dose 12 mg/kg; outline: as §2
Mus musculus [20] = experiment: In vivo inhibition of hormone-dependent MXT mammary tumor in BDF1 mouse at 5.4 mg/kg dose; format: functional; outline: as §4

Row | RBA [1] [%] | T/C [2] [%] | Estrogenic effect [3] | Estrogenic effect [5] | inhibition [7] [%] | inhibition [8] [%] | inhibition [9] [%] | Estrogenic effect [10] | SMILES | T/C (Mus musculus [6]) [%] | further results
1 | 11.1 | 205 | 114 | 81 |  |  |  |  | CC/C(=C(/c1ccccc1)c1ccc(OC(C)=O)cc1)c1cccc(OC(C)=O)c1 | 1 | Estrogenic effect [4]: 124
2 | 1.8 | 96 | 0 | 18 | 9 | 45 | 16 | 61 | CC/C(=C(\c1ccccc1)c1cccc(OC(C)=O)c1)c1ccc(OC(C)=O)cc1 | 62 | 
3 |  | 193 |  | 94 |  | 0 | 0 |  | CC/C(=C(\c1ccccc1)c1ccc(OC(C)=O)cc1)c1cccc(OC(C)=O)c1 | 7 | relative binding affinity (RBA) [11]: 6.1; inhibition [12]: 0%
4 |  |  |  |  |  |  |  |  | CC/C(=C(\c1ccccc1)c1ccc(OCCN(C)C)cc1)c1ccccc1.O=C(O)CC(O)(CC(=O)O)C(=O)O [TAMOXIFEN CITRATE] |  | T/C (Mus musculus [13]): 4%
5 |  | 110 | 37 | 72 |  | 0 |  |  | CCC(=C(c1ccc(OC(C)=O)cc1)c1ccc(OC(C)=O)cc1)c1ccccc1 | 7 | inhibition [14]: 0%; Estrogenic effect [15]: 85; Estrogenic effect [16]: 98
6 | 3.5 |  | 8 | 15 | 9 | 28 | 33 | 66 | CC/C(=C(/c1ccc(OC(C)=O)cc1)c1cccc(OC(C)=O)c1)c1ccccc1 |  | T/C (Mus musculus [17]): 8%; Estrogenic effect [18]: 66; T/C [19]: 110%
7 |  |  |  |  |  |  |  |  | CC/C(=C(/CC)c1ccc(O)cc1)c1ccc(O)cc1 [DIETHYLSTILBESTROL] |  | T/C (Mus musculus [20]): 3%
8 | 4.2 | 175 | 18 | 80 |  | 0 | 0 | 92 | CC/C(=C(/c1ccccc1)c1cccc(OC(C)=O)c1)c1ccc(OC(C)=O)cc1 | 2 | inhibition [14]: 12%
9 | 8.7 | 116 | 23 | 35 | 3 | 41 | 32 | 73 | CC/C(=C(\c1ccc(OC(C)=O)cc1)c1cccc(OC(C)=O)c1)c1ccccc1 | 25 | Estrogenic effect [18]: 85
